The text below walks through data of ChEMBL document CHEMBL3872268, “3-Amino-thieno[2,3-b]pyridines as microtubule-destabilising agents: Molecular modelling and biological evaluation in the sea urchin embryo and human cancer cells” (Bioorg Med Chem, 2017).

Active and inactive are the calls of the source. Bounds are passed on as bounds.

Data set [1] has as its system Paracentrotus lividus. Briefly: Induction of microtubule destabilization in sea urchin embryo assessed as cleavage arrest exposed for 8 to 20 mins after fertilization and 45 to 55 mins before first mitotic cycle completion measured 2.5 to 5.5 hrs after fertilization. In outline: (§1)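 Gametes were obtained by intracoelomic injection of 0.5 M KCl, and eggs were fertilised in filtered seawater. Embryos were cultured at room temperature with paddle agitation (60 rpm), as a monolayer at up to 2000 embryos/mL. Eggs were exposed 8–20 min post-fertilisation to 2-fold decreasing concentrations (10 mM DMSO stock diluted 10-fold in EtOH). Cleavage was scored microscopically at 2.5–5.5 h. The read-out was the threshold concentration, in duplicate.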

Data set [2] in a line: Growth inhibition of human NCI60 cells at 10 uM incubated for 48 hrs by sulforhodamine B assay relative to control. It counts as functional. Particulars: NCI60, 48 h, read-out: GI. The method in brief: (§2)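 NCI Developmental Therapeutics Program panel of sixty human tumour cell lines. Compounds were screened first at a single 10 μM dose (percent growth inhibition), and dose-response curves were run for active ligands. GI50 is the concentration giving 50% growth inhibition, reported as the mean across the 60 lines.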
On the technique in general: Sulforhodamine B stains cellular protein and so reports cell mass.

Data set [3] can be described thus: Growth inhibition of human NCI60 cells incubated for 48 hrs by sulforhodamine B assay. The settings on record: NCI60, 48 h. It counts as functional. The method in brief:
as §2

Data set [4] relates to Paracentrotus lividus. Briefly: Induction of microtubule destabilization activity in sea urchin free-swimming blastulae assessed as embryo spinning measured after 0.25 to 20 hrs. Particulars: Blastula. The method in brief: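 Free-swimming blastulae just after hatching (8–10 h post-fertilisation) were cultured in filtered seawater at room temperature. They were treated with 2-fold decreasing concentrations (DMSO stock diluted 10-fold in EtOH; final DMSO ≤0.05%, EtOH ≤1%). Spinning and lack of forward movement were observed by light microscopy after 15 min to 20 h. The value is the effective threshold concentration, from duplicate measurements.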

The subject of data set [5] is Paracentrotus lividus. Briefly: Induction of microtubule destabilization in sea urchin embryo assessed as cleavage alteration exposed 8 to 20 mins after fertilization and 45 to 55 mins before first mitotic cycle completion measured 2.5 to 5.5 hrs after fertilization. The method in brief:
as §1

Data set [6] has as its system Paracentrotus lividus. Briefly: Induction of microtubule destabilization in sea urchin embryo assessed as formation of tuberculate eggs for 8 to 20 mins after fertilization and 45 to 55 mins before first mitotic cycle completion measured 2.5 to 5.5 hrs after fertilization. In outline: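 Sea urchin gametes were obtained by intracoelomic 0.5 M KCl injection, and embryos were cultured in filtered seawater at room temperature at up to 2000 embryos/mL. Fertilised eggs were exposed to 2-fold decreasing concentrations from 10 mM DMSO stocks diluted 10-fold in 96% EtOH. Final DMSO was kept ≤0.05% and EtOH ≤1%. Microscopic scoring gave the EC, the threshold causing 100% cleavage alteration, in duplicate.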

Data set [7] can be described thus: Toxicity in sea urchin embryo assessed as induction of embryo disintegration at early pluteus stage. The settings on record: paracentrotus lividus.
Data set [8] can be described thus: Toxicity in sea urchin embryo assessed as induction of embryo death at early pluteus stage. Particulars: paracentrotus lividus.

One may read the GI50 as the concentration at which growth is held to half of that of the control. Turning to `COc1ccc(C(=O)c2sc3nc4c(cc3c2N)CCCC4)cc1OC`, the EC in the data set on Paracentrotus lividus [1] was 4 µM; in the data set with Paracentrotus lividus [4], > 5 µM; in the data set with Paracentrotus lividus [5], 0.5 µM. The inhibition of growth at 10 µM in data set [2] stood at 60.5%. Moreover, in data set [3], the GI50 came out at 3.24 µM. Further, in the data set on Paracentrotus lividus [6], the outcome was Active.
For the compound `COc1ccc(C(=O)c2sc3nc(-c4cccs4)ccc3c2N)cc1OC`, the values for the EC in the data set with Paracentrotus lividus [1], with Paracentrotus lividus [4] and in the data set on Paracentrotus lividus [5] were > 4 µM, > 4 µM and 4 µM, respectively. Also, the inhibition of growth at 10 µM in data set [2] is 52.6%. The Activity entry in data set [7] and in data set [8] was “Toxic” each time. Further, it took 6.31 µM to inhibit growth in data set [3] by half (GI50).
Consider `COc1ccc(C(=O)c2sc3nc(-c4cccs4)ccc3c2N)cc1`, for which the EC with Paracentrotus lividus [1], with Paracentrotus lividus [4] and with Paracentrotus lividus [5] was > 4 µM each time. Further, the Activity result in data set [7] and in data set [8] was “Toxic” each time.
As to `Nc1c(C(=O)c2ccc(Cl)cc2)sc2nc(-c3cccs3)ccc12`, the EC with Paracentrotus lividus [1], in the data set with Paracentrotus lividus [4] and with Paracentrotus lividus [5] was > 4 µM throughout. Moreover, the Activity entry in data set [7] and in data set [8] was “Toxic” throughout.
